A word on the IC50: it is the point on the concentration scale where inhibition reaches its midpoint. A low value points to inhibition by little substance.

Structures are written as SMILES.

One assay deals with HL-60. As to the kind of experiment: Cytotoxicity against human HL60 cells after 48 hrs by MTT assay. The assay is classed as functional, cell-based. The settings on record: HL-60, 48 h. In outline: (§1)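 Cells were treated with a range of concentrations for 48 h. Viability was read by MTT: formazan was dissolved in DMSO and absorbance read at 570 nm. Untreated or 0.1% DMSO cells served as control. Data are mean from three independent experiments. HL-60, H460 and COLO 205 were kept in RPMI-1640 with 10% FBS and penicillin/streptomycin.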
A general note: Tetrazolium assays rely on reduction of a dye to a coloured formazan, in cell work by metabolically active cells.
The compound `CCn1c2ccccc2c2oc(C(=O)OC)cc21` gave an IC50 of over 50 µM.

In the case of `COC(=O)c1cc2c(o1)c1ccccc1n2Cc1cccc(F)c1`, the IC50 is over 50 µM.

On to `COc1ccc(Cn2c3ccccc3c3oc(CO)cc32)cc1`, for which the IC50 was 54.5 µM.

On to `COC(=O)c1cc2c(o1)c1ccccc1n2Cc1ccccc1F`, for which the half-inhibitory concentration (IC50) was over 50 µM.

Turning to `COc1cccc(Cn2c3ccccc3c3oc(CO)cc32)c1`, the IC50 was found to be 35.4 µM.

In turn, `O=C(O)c1cc2c(o1)c1ccccc1n2Cc1ccccc1` returned an IC50 of over 50 µM.

`OCc1cc2c(o1)c1ccccc1n2Cc1ccccc1Cl` registered an IC50 of 16.8 µM.

As to `OCc1cc2c(o1)c1ccccc1n2Cc1ccc(F)cc1`, the 50% inhibitory concentration (IC50) was over 50 µM.

For `COC(=O)c1cccc(Cn2c3ccccc3c3oc(C(=O)OC)cc32)c1`, it took 16.5 µM to reach half-maximal inhibition (IC50).

`COC(=O)c1cc2c(o1)c1ccccc1n2Cc1ccccc1OC` had an IC50 of 25.1 µM.

In the case of `COC(=O)c1cc2c(o1)c1ccccc1n2Cc1ccccc1Cl`, the half-inhibitory concentration (IC50) is over 50 µM.

The compound `OCc1cc2c(o1)c1ccccc1n2Cc1cccc(F)c1` gave a half-inhibitory concentration (IC50) of 25 µM.

The compound `COC(=O)c1ccc(Cn2c3ccccc3c3oc(C(=O)OC)cc32)cc1` had an IC50 of over 50 µM.

In turn, `COc1ccccc1Cn1c2ccccc2c2oc(CO)cc21` came in with an IC50 of 13.3 µM.

As for `OCc1cc2c(o1)c1ccccc1n2Cc1ccccc1F`, the IC50 is over 50 µM.

Take `OCc1ccc(Cn2c3ccccc3c3oc(CO)cc32)cc1`: the IC50 is over 50 µM.

For the compound `OCc1cc2[nH]c3ccccc3c2o1`, the IC50 is over 50 µM.

System in the next assay: not listed separately
The assay can be described thus: Cytotoxicity against human H460 cells after 48 hrs by MTT assay. The assay is classed as functional, cell-based. The settings on record: NCI-H460, 48 h. In outline:
as §1
For the compound `CCn1c2ccccc2c2oc(C(=O)OC)cc21`, the concentration for half-maximal inhibition (IC50) is over 50 µM.

`COC(=O)c1cc2c(o1)c1ccccc1n2Cc1cccc(F)c1`: the concentration for half-maximal inhibition (IC50) is over 50 µM.

As for `COc1ccc(Cn2c3ccccc3c3oc(CO)cc32)cc1`, the half-maximal inhibitory concentration (IC50) was found to be 42.9 µM.

`COC(=O)c1cc2c(o1)c1ccccc1n2Cc1ccccc1F` registered an IC50 of over 50 µM.

Compound `COc1cccc(Cn2c3ccccc3c3oc(CO)cc32)c1` displayed an IC50 of 52 µM.

As to `O=C(O)c1cc2c(o1)c1ccccc1n2Cc1ccccc1`, the IC50 was over 50 µM.

Take `OCc1cc2c(o1)c1ccccc1n2Cc1ccccc1Cl`: the midpoint of inhibition, the IC50, lay at 30.5 µM.

In turn, `OCc1cc2c(o1)c1ccccc1n2Cc1ccc(F)cc1` showed a concentration for half-maximal inhibition (IC50) of 36.7 µM.

In turn, `COC(=O)c1cccc(Cn2c3ccccc3c3oc(C(=O)OC)cc32)c1` returned an IC50 of over 50 µM.

Consider `COC(=O)c1cc2c(o1)c1ccccc1n2Cc1ccccc1OC`, for which the IC50 was over 50 µM.

`COC(=O)c1cc2c(o1)c1ccccc1n2Cc1ccccc1Cl`: the IC50 is over 50 µM.

Regarding `OCc1cc2c(o1)c1ccccc1n2Cc1cccc(F)c1`, the IC50 was found to be 50 µM.

In turn, `COC(=O)c1ccc(Cn2c3ccccc3c3oc(C(=O)OC)cc32)cc1` showed a half-inhibitory concentration (IC50) of over 50 µM.

For `COc1ccccc1Cn1c2ccccc2c2oc(CO)cc21`, half-maximal inhibition (IC50) was put at 30.8 µM.

`OCc1cc2c(o1)c1ccccc1n2Cc1ccccc1F` came in with an IC50 of over 50 µM.

`OCc1ccc(Cn2c3ccccc3c3oc(CO)cc32)cc1` had a concentration for half-maximal inhibition (IC50) of over 50 µM.

Regarding `OCc1cc2[nH]c3ccccc3c2o1`, the concentration for half-maximal inhibition (IC50) was over 50 µM.

System in a further assay: not listed separately
As to the kind of experiment: Cytotoxicity against human Hep3B cells after 48 hrs by MTT assay. The class given is functional, cell-based, Hep 3B2.
Conditions: not given
In the case of `CCn1c2ccccc2c2oc(C(=O)OC)cc21`, the IC50 is over 50 µM.

For the compound `COC(=O)c1cc2c(o1)c1ccccc1n2Cc1cccc(F)c1`, the half-inhibitory concentration (IC50) was over 50 µM.

In turn, `COc1ccc(Cn2c3ccccc3c3oc(CO)cc32)cc1` yielded an IC50 of 45.9 µM.

`COC(=O)c1cc2c(o1)c1ccccc1n2Cc1ccccc1F` displayed an IC50 of over 50 µM.

For `COc1cccc(Cn2c3ccccc3c3oc(CO)cc32)c1`, half-maximal inhibition (IC50) required 31.9 µM.

Compound `O=C(O)c1cc2c(o1)c1ccccc1n2Cc1ccccc1` came in with an IC50 of over 50 µM.

`OCc1cc2c(o1)c1ccccc1n2Cc1ccccc1Cl` registered an IC50 of 43.1 µM.

`OCc1cc2c(o1)c1ccccc1n2Cc1ccc(F)cc1`: the half-maximal inhibitory concentration (IC50) amounted to 44.2 µM.

Compound `COC(=O)c1cccc(Cn2c3ccccc3c3oc(C(=O)OC)cc32)c1` returned a half-inhibitory concentration (IC50) of 50 µM.

In turn, `COC(=O)c1cc2c(o1)c1ccccc1n2Cc1ccccc1OC` gave an IC50 of 50 µM.

As for `COC(=O)c1cc2c(o1)c1ccccc1n2Cc1ccccc1Cl`, the IC50 is over 50 µM.

With `OCc1cc2c(o1)c1ccccc1n2Cc1cccc(F)c1`, inhibition was half-maximal at 44 µM (IC50).

The compound `COC(=O)c1ccc(Cn2c3ccccc3c3oc(C(=O)OC)cc32)cc1` gave an IC50 of over 50 µM.

In turn, `COc1ccccc1Cn1c2ccccc2c2oc(CO)cc21` displayed a 50% inhibitory concentration (IC50) of 24.6 µM.

With `OCc1cc2c(o1)c1ccccc1n2Cc1ccccc1F`, the concentration for half-maximal inhibition (IC50) was 50 µM.

`OCc1ccc(Cn2c3ccccc3c3oc(CO)cc32)cc1` displayed an IC50 of over 50 µM.

As to `OCc1cc2[nH]c3ccccc3c2o1`, the 50% inhibitory concentration (IC50) was over 50 µM.

The test system of a further assay is A498. As to the kind of experiment: Cytotoxicity against human A498 cells after 48 hrs by MTT assay. The assay is classed as functional, cell-based. The settings on record: A498, 48 h.
Turning to `CCn1c2ccccc2c2oc(C(=O)OC)cc21`, the 50% inhibitory concentration (IC50) is over 50 µM.

The compound `COC(=O)c1cc2c(o1)c1ccccc1n2Cc1cccc(F)c1` registered an IC50 of over 50 µM.

Compound `COc1ccc(Cn2c3ccccc3c3oc(CO)cc32)cc1` registered an IC50 of 0.36 µM.

The compound `COC(=O)c1cc2c(o1)c1ccccc1n2Cc1ccccc1F` had a half-inhibitory concentration (IC50) of over 50 µM.

`COc1cccc(Cn2c3ccccc3c3oc(CO)cc32)c1` had an IC50 of 0.33 µM.

The compound `O=C(O)c1cc2c(o1)c1ccccc1n2Cc1ccccc1` returned an IC50 of over 50 µM.

On to `OCc1cc2c(o1)c1ccccc1n2Cc1ccccc1Cl`, for which it took 5.5 µM to reach half-maximal inhibition (IC50).

As for `OCc1cc2c(o1)c1ccccc1n2Cc1ccc(F)cc1`, half-maximal inhibition (IC50) was put at 0.69 µM.

For the compound `COC(=O)c1cccc(Cn2c3ccccc3c3oc(C(=O)OC)cc32)c1`, the IC50 was over 50 µM.

Regarding `COC(=O)c1cc2c(o1)c1ccccc1n2Cc1ccccc1OC`, the IC50 is over 50 µM.

`COC(=O)c1cc2c(o1)c1ccccc1n2Cc1ccccc1Cl` showed a half-maximal inhibitory concentration (IC50) of over 50 µM.

In the case of `OCc1cc2c(o1)c1ccccc1n2Cc1cccc(F)c1`, the midpoint of inhibition, the IC50, lay at 0.59 µM.

In the case of `COC(=O)c1ccc(Cn2c3ccccc3c3oc(C(=O)OC)cc32)cc1`, the half-maximal inhibitory concentration (IC50) is over 50 µM.

Compound `COc1ccccc1Cn1c2ccccc2c2oc(CO)cc21` returned an IC50 of 4.3 µM.

The compound `OCc1cc2c(o1)c1ccccc1n2Cc1ccccc1F` returned a 50% inhibitory concentration (IC50) of 0.43 µM.

The compound `OCc1ccc(Cn2c3ccccc3c3oc(CO)cc32)cc1` came in with an IC50 of 0.47 µM.

`OCc1cc2[nH]c3ccccc3c2o1` came in with an IC50 of 21.8 µM.

A further assay has as its system Detroit 551. As to the kind of experiment: Cytotoxicity against human Detroit 551 cells after 48 hrs by MTT assay. The class given is cell-based. Conditions: Detroit 551, 48 h.
`CCn1c2ccccc2c2oc(C(=O)OC)cc21` showed an IC50 of over 50 µM.

For the compound `COC(=O)c1cc2c(o1)c1ccccc1n2Cc1cccc(F)c1`, the IC50 is over 50 µM.

Turning to `COc1ccc(Cn2c3ccccc3c3oc(CO)cc32)cc1`, the IC50 was over 50 µM.

Compound `COC(=O)c1cc2c(o1)c1ccccc1n2Cc1ccccc1F` registered a 50% inhibitory concentration (IC50) of over 50 µM.

Compound `COc1cccc(Cn2c3ccccc3c3oc(CO)cc32)c1` had an IC50 of over 50 µM.

The compound `O=C(O)c1cc2c(o1)c1ccccc1n2Cc1ccccc1` had an IC50 of over 50 µM.

For the compound `OCc1cc2c(o1)c1ccccc1n2Cc1ccccc1Cl`, the 50% inhibitory concentration (IC50) is over 50 µM.

Consider `OCc1cc2c(o1)c1ccccc1n2Cc1ccc(F)cc1`, for which the IC50 was over 50 µM.

For `COC(=O)c1cccc(Cn2c3ccccc3c3oc(C(=O)OC)cc32)c1`, the IC50 was over 50 µM.

`COC(=O)c1cc2c(o1)c1ccccc1n2Cc1ccccc1OC` returned an IC50 of over 50 µM.

As for `COC(=O)c1cc2c(o1)c1ccccc1n2Cc1ccccc1Cl`, the IC50 is over 50 µM.

With `OCc1cc2c(o1)c1ccccc1n2Cc1cccc(F)c1`, the half-maximal inhibitory concentration (IC50) was over 50 µM.

Consider `COC(=O)c1ccc(Cn2c3ccccc3c3oc(C(=O)OC)cc32)cc1`, for which the IC50 was over 50 µM.

`COc1ccccc1Cn1c2ccccc2c2oc(CO)cc21` came in with a concentration for half-maximal inhibition (IC50) of 60.5 µM.

Regarding `OCc1cc2c(o1)c1ccccc1n2Cc1ccccc1F`, the IC50 was over 50 µM.

Turning to `OCc1ccc(Cn2c3ccccc3c3oc(CO)cc32)cc1`, the IC50 is over 50 µM.

Consider `OCc1cc2[nH]c3ccccc3c2o1`, for which the IC50 was over 50 µM.

A further assay has as its system COLO 205. As to the kind of experiment: Cytotoxicity against human COLO205 cells after 48 hrs by MTT assay. The assay is classed as functional, cell-based. Conditions: COLO 205, 48 h. The essentials: as §1
As to `CCn1c2ccccc2c2oc(C(=O)OC)cc21`, the IC50 was over 50 µM.

For `COC(=O)c1cc2c(o1)c1ccccc1n2Cc1cccc(F)c1`, the concentration for half-maximal inhibition (IC50) was over 50 µM.

Compound `COc1ccc(Cn2c3ccccc3c3oc(CO)cc32)cc1` came in with an IC50 of 29.8 µM.

In turn, `COC(=O)c1cc2c(o1)c1ccccc1n2Cc1ccccc1F` yielded an IC50 of over 50 µM.

Turning to `COc1cccc(Cn2c3ccccc3c3oc(CO)cc32)c1`, the concentration for half-maximal inhibition (IC50) was determined as 31.9 µM.

For the compound `O=C(O)c1cc2c(o1)c1ccccc1n2Cc1ccccc1`, the IC50 was over 50 µM.

Compound `OCc1cc2c(o1)c1ccccc1n2Cc1ccccc1Cl` displayed an IC50 of 26.7 µM.

Compound `OCc1cc2c(o1)c1ccccc1n2Cc1ccc(F)cc1` showed a half-inhibitory concentration (IC50) of 35.9 µM.

`COC(=O)c1cccc(Cn2c3ccccc3c3oc(C(=O)OC)cc32)c1` displayed an IC50 of over 50 µM.

As for `COC(=O)c1cc2c(o1)c1ccccc1n2Cc1ccccc1OC`, the IC50 is 32.9 µM.

`COC(=O)c1cc2c(o1)c1ccccc1n2Cc1ccccc1Cl` registered an IC50 of over 25 µM.

As for `OCc1cc2c(o1)c1ccccc1n2Cc1cccc(F)c1`, the IC50 was over 50 µM.

`COC(=O)c1ccc(Cn2c3ccccc3c3oc(C(=O)OC)cc32)cc1`: the IC50 was over 50 µM.

Compound `COc1ccccc1Cn1c2ccccc2c2oc(CO)cc21` yielded a half-inhibitory concentration (IC50) of 28.3 µM.

`OCc1cc2c(o1)c1ccccc1n2Cc1ccccc1F` registered an IC50 of 40.9 µM.

For `OCc1ccc(Cn2c3ccccc3c3oc(CO)cc32)cc1`, the IC50 was over 50 µM.

Regarding `OCc1cc2[nH]c3ccccc3c2o1`, the half-inhibitory concentration (IC50) is over 50 µM.
